Substitutions are numbered along the chain they refer to. ≈ marks a conversion by molar mass, not a printed value. Calls of active or inactive are those of the source. No cut-off for these calls is given here.
Experiments:
[1] = target: T1, Penicillin-binding protein 2x (Streptococcus pneumoniae serotype 4 (strain ATCC BAA-334 / TIGR4)) (UniProt P14677); test: Binding affinity to PBP 2x in Streptococcus pneumoniae isolate 909 at 1.1 ng/ml to 1.1 ug /ml
T1 sequence (whole entry): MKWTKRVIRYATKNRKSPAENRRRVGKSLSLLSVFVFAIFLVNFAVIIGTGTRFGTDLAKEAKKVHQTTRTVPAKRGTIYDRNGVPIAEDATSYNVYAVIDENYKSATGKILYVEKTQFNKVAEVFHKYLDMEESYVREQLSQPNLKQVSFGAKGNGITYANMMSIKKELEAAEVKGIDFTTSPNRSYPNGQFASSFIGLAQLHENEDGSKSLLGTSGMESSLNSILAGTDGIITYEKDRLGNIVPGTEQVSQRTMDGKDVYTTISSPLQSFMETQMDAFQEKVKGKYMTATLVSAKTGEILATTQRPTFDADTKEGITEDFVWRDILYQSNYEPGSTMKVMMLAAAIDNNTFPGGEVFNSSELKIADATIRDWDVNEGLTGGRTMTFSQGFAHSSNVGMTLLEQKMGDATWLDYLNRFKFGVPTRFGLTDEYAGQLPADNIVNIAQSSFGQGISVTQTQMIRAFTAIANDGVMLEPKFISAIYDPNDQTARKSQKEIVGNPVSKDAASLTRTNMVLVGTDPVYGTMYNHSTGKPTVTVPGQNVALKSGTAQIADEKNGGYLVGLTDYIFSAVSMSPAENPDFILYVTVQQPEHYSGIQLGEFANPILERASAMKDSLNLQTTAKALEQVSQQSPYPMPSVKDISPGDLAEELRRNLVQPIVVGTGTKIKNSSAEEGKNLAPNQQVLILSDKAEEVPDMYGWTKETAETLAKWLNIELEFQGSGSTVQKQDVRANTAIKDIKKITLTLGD
How it was run: (§1)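 Cells grown at 37°C without aeration in C medium with 0.2% yeast extract, monitored by nephelometry, harvested at 80 to 100 nephelometry units and resuspended in 20 mM sodium phosphate (pH 7.2) with 0.2% Triton X-100. Lysate aliquots labeled with decreasing Bocillin FL (1.1, 0.36, 0.11, 0.036 μg/ml, onward) for 30 min at 37°C. PBPs were resolved by SDS-PAGE (7.5% resolving gel) and read by fluorescence imaging.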

[2] = target: T2, Penicillin-binding protein 1A (Streptococcus pneumoniae serotype 4 (strain ATCC BAA-334 / TIGR4)) (UniProt Q04707); test: Binding affinity to PBP 1a in Streptococcus pneumoniae isolate k-637 at 1.1 ng/ml to 1.1 ug /ml; how it was run: as §1
T2 sequence (whole entry): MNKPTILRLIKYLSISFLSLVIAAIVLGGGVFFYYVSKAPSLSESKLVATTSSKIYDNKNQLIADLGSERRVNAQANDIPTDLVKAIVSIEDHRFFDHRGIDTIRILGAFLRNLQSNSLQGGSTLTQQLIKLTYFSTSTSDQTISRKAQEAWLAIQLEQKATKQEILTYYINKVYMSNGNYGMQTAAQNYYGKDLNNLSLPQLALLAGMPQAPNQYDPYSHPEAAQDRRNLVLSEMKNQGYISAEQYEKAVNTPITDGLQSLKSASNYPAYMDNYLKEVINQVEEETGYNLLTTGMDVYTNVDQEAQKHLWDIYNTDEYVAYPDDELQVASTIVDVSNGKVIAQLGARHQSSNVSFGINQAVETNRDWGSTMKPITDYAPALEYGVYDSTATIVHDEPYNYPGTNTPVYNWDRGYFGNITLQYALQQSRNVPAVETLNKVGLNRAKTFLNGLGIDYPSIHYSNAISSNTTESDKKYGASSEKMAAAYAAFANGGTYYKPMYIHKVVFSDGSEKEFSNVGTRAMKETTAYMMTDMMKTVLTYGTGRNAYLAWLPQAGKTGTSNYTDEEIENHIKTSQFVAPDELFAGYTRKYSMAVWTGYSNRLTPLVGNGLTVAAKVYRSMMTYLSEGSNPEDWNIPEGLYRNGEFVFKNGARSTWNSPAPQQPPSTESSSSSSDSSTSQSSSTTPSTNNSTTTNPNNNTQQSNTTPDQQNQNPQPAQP

[3] = target: T1, Penicillin-binding protein 2x (Streptococcus pneumoniae serotype 4 (strain ATCC BAA-334 / TIGR4)); test: Binding affinity to PBP 2x in Streptococcus pneumoniae isolate k-421 at 1.1 ng/ml to 1.1 ug /ml; how it was run: as §1
[4] = target: T3, Penicillin-binding protein 2X (Streptococcus pneumoniae R6) (UniProt P59676); test: Binding affinity to PBP 2x in Streptococcus pneumoniae R6 at 1.1 ng/ml to 1.1 ug /ml; how it was run: as §1
T3 sequence (whole entry): T1 sequence (whole entry) with T385M

Streptococcus pneumoniae [5] = test: Antimicrobial activity against Streptococcus pneumoniae isolate k-637 obtained from CSF of patient; assay type: functional
Streptococcus pneumoniae [6] = test: Antimicrobial activity against Streptococcus pneumoniae isolate 909 obtained from bronchoalveolar lavage fluid of patient; assay type: functional; settings: isolate 909, Lung
Streptococcus pneumoniae [7] = test: Antimicrobial activity against Streptococcus pneumoniae isolate 2907 obtained from sinusitis of patient; assay type: functional
Streptococcus pneumoniae [8] = test: Antimicrobial activity against Streptococcus pneumoniae isolate 40 obtained from blood of patient; assay type: functional
Streptococcus pneumoniae [9] = test: Antimicrobial activity against Streptococcus pneumoniae isolate k-598 obtained from bronchoalveolar lavage fluid of patient; assay type: functional; settings: Lung
Streptococcus pneumoniae [10] = test: Antimicrobial activity against Streptococcus pneumoniae isolate k-585 obtained from bronchoalveolar lavage fluid of patient; assay type: functional; settings: isolate k-585, Lung
Streptococcus pneumoniae [11] = test: Antimicrobial activity against Streptococcus pneumoniae isolate k-421 obtained from ear of patient; assay type: functional
Streptococcus pneumoniae [12] = test: Antimicrobial activity against Streptococcus pneumoniae ATCC BAA-612; assay type: functional
Streptococcus pneumoniae [13] = test: Antimicrobial activity against Streptococcus pneumoniae isolate 187 obtained from bronchoalveolar lavage fluid of patient; assay type: functional; settings: isolate 187, Lung
Streptococcus pneumoniae [14] = test: Antimicrobial activity against Streptococcus pneumoniae isolate 657 obtained from sputum of patient; assay type: functional
Streptococcus pneumoniae [15] = test: Antimicrobial activity against Streptococcus pneumoniae isolate 2904 obtained from blood of patient; assay type: functional
Streptococcus pneumoniae [16] = test: Antimicrobial activity against Streptococcus pneumoniae ATCC BAA-343; assay type: functional
Streptococcus pneumoniae [17] = test: Antimicrobial activity against Streptococcus pneumoniae isolate 4134 obtained from sputum of patient; assay type: functional

| SMILES | Activity [1] | Activity [2] | Activity [3] | Activity [4] | MIC (Streptococcus pneumoniae [5]) [µg/mL] | MIC (Streptococcus pneumoniae [6]) [µg/mL] | MIC (Streptococcus pneumoniae [7]) [µg/mL] | MIC (Streptococcus pneumoniae [8]) [µg/mL] | MIC (Streptococcus pneumoniae [9]) [µg/mL] | MIC (Streptococcus pneumoniae [10]) [µg/mL] | MIC (Streptococcus pneumoniae [11]) [µg/mL] | MIC (Streptococcus pneumoniae [12]) [µg/mL] | MIC (Streptococcus pneumoniae [13]) [µg/mL] | MIC (Streptococcus pneumoniae [14]) [µg/mL] | MIC (Streptococcus pneumoniae [15]) [µg/mL] | MIC (Streptococcus pneumoniae [16]) [µg/mL] | MIC (Streptococcus pneumoniae [17]) [µg/mL] |
| --- | --- | --- | --- | --- | --- | --- | --- | --- | --- | --- | --- | --- | --- | --- | --- | --- | --- |
| Cc1cc(C)n2c1C=C1C=CC(CCC(=O)Nc3ccc(OCC(=O)N[C@@H]4C(=O)N5[C@@H]4SC(C)(C)[C@@H]5C(=O)O)cc3)=[N+]1[B-]2(F)F | inactive | Active | inactive | inactive |  |  |  |  |  |  |  |  |  |  |  |  |  |
| CC1(C)S[C@@H]2[C@H](NC(=O)[C@H](N)c3ccc(O)cc3)C(=O)N2[C@H]1C(=O)O [AMOXICILLIN] |  |  |  |  | 2 (≈ 5.47 µM) | 8 (≈ 21.9 µM) | 0.25 (≈ 0.684 µM) | 8 (≈ 21.9 µM) | 16 (≈ 43.8 µM) | 4 (≈ 10.9 µM) | 2 (≈ 5.47 µM) | 0.12 (≈ 0.328 µM) | 16 (≈ 43.8 µM) | 0.06 (≈ 0.164 µM) | 2 (≈ 5.47 µM) | 2 (≈ 5.47 µM) | 1 (≈ 2.74 µM) |
| CO/N=C(\C(=O)N[C@@H]1C(=O)N2C(C(=O)[O-])=C(C[N+]3(C)CCCC3)CS[C@H]12)c1csc(N)n1 [CEFEPIME] |  |  |  |  | 2 (≈ 4.16 µM) | 1 (≈ 2.08 µM) | 0.25 (≈ 0.52 µM) | 1 (≈ 2.08 µM) | 8 (≈ 16.6 µM) | 1 (≈ 2.08 µM) | 1 (≈ 2.08 µM) | 0.25 (≈ 0.52 µM) | 2 (≈ 4.16 µM) | 0.06 (≈ 0.125 µM) | 1 (≈ 2.08 µM) | 4 (≈ 8.32 µM) | 1 (≈ 2.08 µM) |
| CO/N=C(\C(=O)N[C@@H]1C(=O)N2C(C(=O)O)=C(COC(C)=O)CS[C@H]12)c1csc(N)n1 [CEFOTAXIME] |  |  |  |  | 1 (≈ 2.2 µM) | 2 (≈ 4.39 µM) | 0.25 (≈ 0.549 µM) | 4 (≈ 8.78 µM) | 16 (≈ 35.1 µM) | 1 (≈ 2.2 µM) | 2 (≈ 4.39 µM) | 0.06 (≈ 0.132 µM) | 8 (≈ 17.6 µM) | 0.06 (≈ 0.132 µM) | 4 (≈ 8.78 µM) | 4 (≈ 8.78 µM) | 0.5 (≈ 1.1 µM) |
| CO/N=C(\C(=O)N[C@@H]1C(=O)N2C(C(=O)O)=C(CSc3nc(=O)c(O)nn3C)CS[C@H]12)c1csc(N)n1 [CEFTRIAXONE] |  |  |  |  | 0.5 (≈ 0.902 µM) | 1 (≈ 1.8 µM) | 0.25 (≈ 0.451 µM) | 4 (≈ 7.21 µM) | 4 (≈ 7.21 µM) | 0.25 (≈ 0.451 µM) | 1 (≈ 1.8 µM) | 0.06 (≈ 0.108 µM) | 4 (≈ 7.21 µM) | 0.06 (≈ 0.108 µM) | 2 (≈ 3.61 µM) | 4 (≈ 7.21 µM) | 0.25 (≈ 0.451 µM) |
| CO/N=C(\C(=O)N[C@@H]1C(=O)N2C(C(=O)O)=C(COC(N)=O)CS[C@H]12)c1ccco1 [CEFUROXIME] |  |  |  |  | 4 (≈ 9.43 µM) | 8 (≈ 18.9 µM) | 0.25 (≈ 0.589 µM) | 32 (≈ 75.4 µM) | > 32 | 2 (≈ 4.71 µM) | 2 (≈ 4.71 µM) | 0.12 (≈ 0.283 µM) | > 32 | 0.12 (≈ 0.283 µM) | 16 (≈ 37.7 µM) | 8 (≈ 18.9 µM) | 2 (≈ 4.71 µM) |
| C[C@@H](O)[C@H]1C(=O)N2C(C(=O)O)=C(S[C@@H]3CN[C@H](C(=O)N(C)C)C3)[C@H](C)[C@H]12 [MEROPENEM] |  |  |  |  | 0.5 (≈ 1.3 µM) | 0.25 (≈ 0.652 µM) | 0.12 (≈ 0.313 µM) | 0.5 (≈ 1.3 µM) | 0.5 (≈ 1.3 µM) | 0.25 (≈ 0.652 µM) | 0.25 (≈ 0.652 µM) | 0.06 (≈ 0.156 µM) | 0.5 (≈ 1.3 µM) | 0.06 (≈ 0.156 µM) | 0.5 (≈ 1.3 µM) | 0.5 (≈ 1.3 µM) | 0.25 (≈ 0.652 µM) |
| CC1(C)S[C@@H]2[C@H](NC(=O)Cc3ccccc3)C(=O)N2[C@H]1C(=O)O [PENICILLIN G] |  |  |  |  | 8 (≈ 23.9 µM) | 4 (≈ 12 µM) | 0.5 (≈ 1.5 µM) | 8 (≈ 23.9 µM) | 8 (≈ 23.9 µM) | 4 (≈ 12 µM) | 2 (≈ 5.98 µM) | 0.12 (≈ 0.359 µM) | 8 (≈ 23.9 µM) | 0.12 (≈ 0.359 µM) | 4 (≈ 12 µM) | 8 (≈ 23.9 µM) | 2 (≈ 5.98 µM) |

— ChEMBL document CHEMBL1255255, “Highly variable penicillin resistance determinants PBP 2x, PBP 2b, and PBP 1a in isolates of two Streptococcus pneumoniae clonal groups, Poland 23F-16 and Poland 6B-20” (2008)
